In the library only some 1.5% were active in any assay of this set; here they are far more common.
APJ ag = APJ receptor agonism; CHO-K1 APJ PathHunter beta-arrestin, luminescence; 0% DMSO wells, 100% apelin; AID 2520; P35414; activation, % at 20 µM; 330,000 compounds, 0.11% hits;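 active = activation more than six SD over the plate average, tested at 20 µM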;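 also: 0% = DMSO alone and 100% = apelin-13 at 10 nM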
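Assay system: CHO-K1 cells stably expressing ProLink-tagged human APJ and arrestin–beta-gal acceptor. Compound dosing: 20 µM single point, 1% DMSO. Times: 16-18 h seeding, 90 min dark compound exposure, 60 min detection. Detection: beta-gal luminescence. Evaluation: APJ–arrestin association signal. Controls: negative DMSO alone, positive Apelin-13 at 10 nM.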
EBI2 block = EBI2 (human) antagonism | P32249 | EBI2 beta-arrestin recruitment, luminescence, 7a,25-OHC stimulated | inhibition, % at 5 µM | 360,000 compounds, 0.81% hits; in the data active = inhibition above about 38%;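 also: enzyme fragment complementation signal reports receptor beta-arrestin coupling in cells; 0% = agonist plus DMSO wells and 100% = wells without agonist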
Target sequence (P32249 whole entry, looked up, the tested form may be a part): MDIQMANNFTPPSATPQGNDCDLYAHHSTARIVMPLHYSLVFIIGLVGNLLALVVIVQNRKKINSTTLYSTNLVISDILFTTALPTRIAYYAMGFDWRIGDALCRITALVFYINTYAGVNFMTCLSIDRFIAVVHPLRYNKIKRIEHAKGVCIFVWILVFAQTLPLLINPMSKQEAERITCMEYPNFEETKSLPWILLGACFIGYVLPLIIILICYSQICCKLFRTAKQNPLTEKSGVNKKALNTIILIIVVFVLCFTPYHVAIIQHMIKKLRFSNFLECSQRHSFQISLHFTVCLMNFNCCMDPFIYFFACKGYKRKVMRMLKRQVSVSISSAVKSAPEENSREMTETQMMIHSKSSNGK
CXCR6 inh = inhibitors of human CXCR6 receptor; AID 602244; O00574; CHO-K1 PathHunter CXCR6 beta-arrestin, luminescence; inhibition, % at 20 µM; 360,000 compounds, 0.36% hits; in the data active = inhibition above about 34%, passing the limit was not always enough;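 also: antagonist mode with CXCL16 agonist at 10 nM final; 0% = 10 nM CXCL16 with DMSO and 100% = unstimulated wells without agonist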
CCR6 antagonist = CCR6 (human) receptor antagonism. inhibition, % at 20 µM. 340,000 compounds, 0.49% hits. CHO-K1 CCR6 PathHunter beta-arrestin, luminescence, CCL20-stimulated. AID 493098;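 active = compounds whose inhibition of the agonist-driven luminescence signal at 20 µM reaches about 50%, limit read from the data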;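 also: cells stimulated with CCL20 at 14 nM final; plate controls were DMSO with CCL20 for no effect and DMSO without agonist for full effect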
APJ antagonist = APJ receptor antagonism | CHO-K1 APJ beta-arrestin complementation, luminescence | inhibition, % at 20 µM | 330,000 compounds, 0.32% hits | AID 2521;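 active = inhibition above about 40% at 20 µM, limit read from the data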;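 also: cells challenged with 10 nM apelin-13 agonist together with compound; plate controls were apelin-13 plus DMSO wells for no effect and DMSO wells lacking apelin-13 for full effect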
APJ ag conf = APJ receptor agonism confirmation; shares compounds with APJ ag; CHO-K1 APJ PathHunter beta-arrestin, luminescence; activation, % at 20 µM; 310 compounds, 10% hits; AID 2764;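 active = activation above 40%, taking the highest of four retests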;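 also: plate controls were DMSO wells for no effect and apelin-13 at 10 nM for full effect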
Numbers without * were called inactive; nt = no result given.

SMILES	APJ ag	EBI2 block	CXCR6 inh	CCR6 antagonist	APJ antagonist	APJ ag conf
CN(c1ccccc1)S(=O)(=O)c1cccc(NC(=O)c2cc(=O)c3ccccc3o2)c1	12*	-13	2	-13	-10	5
Cc1cccn2c(=O)c3cc(C(=O)NCC4CCCO4)c(=N)n(CCN4CCOCC4)c3nc12 (stereo not drawn)	31*	-9	8	-2	-6	-5
CC(NC(=O)OCc1ccccc1)C(=O)NCC(=O)NC(Cc1ccc(OC(C)(C)C)cc1)C(=O)OC(C)(C)C (stereo not drawn)	19*	17	2	7	-1	7
Cc1ccc2c(c1)C(=O)C(=O)N2c1ccc(C(F)(F)F)cc1	-7	-8	18	9	17	nt
CC(=O)NC(CC(=O)NNC(=O)c1cc2ccccc2cc1O)c1ccccc1 (stereo not drawn)	30*	-3	-14	-26	-102	14
C=C1CCN([C@@H](CC(C)C)C(=O)O)S(=O)(=O)c2ccccc21	45*	-6	-2	-5	3	28
O=C(/C=C/c1ccc(F)cc1)N1CC[C@@]2(O)CCCC[C@H]2C1	-4	6	0	6	6	nt
Oc1ccc(COCc2ccccc2)c2cccnc12	0	7	5	11	-6	nt
Cc1csc(N/N=C/c2ccc([N+](=O)[O-])cc2)n1	6	-8	-8	-5	0	nt
COc1ccc2sc(N(CCCN(C)C)C(=O)c3ccc(S(=O)(=O)N4CCc5ccccc5C4)cc3)nc2c1	50*	12	3	-1	-12	34
CCOC(=O)Cn1ncn(-c2ccc(OC(F)(F)F)cc2)c1=O	-2	-2	-3	-3	0	nt
CCOc1ccccc1NCc1nnc(-c2ccccc2)o1	-2	-3	0	21	-14	nt
COc1ccc(/C=N/Nc2cc(C)nc3ccc(Br)cc23)cc1	17*	-14	-4	1	-6	37
CC1CCN(CCNC(=O)c2ccc3c(=O)n(Cc4ccc(Cl)cc4)c(=S)[nH]c3c2)CC1	33*	-1	1	-5	0	9
CCOc1cc2[nH]c(=S)n(CC3CCCN3CC)c(=O)c2cc1OCC (stereo not drawn)	17*	9	11	-8	16	25
CCN(CC(=O)Nc1c(F)cccc1F)C(=O)c1ccc(C(=O)c2ccccc2)cc1	-8	-23	1	7	5	nt
COc1ccc(OC)c(CCNC(=O)CCc2nnc3ccc(N4CCCC4)nn23)c1	2	3	3	23	18	nt
Cc1ccc(NC(=O)C/C(N)=N/OC(=O)Nc2ccc(C)c(Cl)c2)cc1	27*	2	-37	-18	-40	26
COc1ccc(NC(=O)/C(C#N)=C/c2ccc(Sc3nncn3C)c([N+](=O)[O-])c2)cc1	18*	-3	0	20	-45	18
Cc1ccc(S(=O)(=O)NCc2ccc(C(=O)N3CCN(c4ccc([N+](=O)[O-])cc4)CC3)cc2)cc1	19*	-34	-10	3	-18	19
COc1ccc(NC(=O)c2ccc(NC(=O)c3nc4nc(C)cc(C)n4n3)cc2)cc1	-5	9	0	7	-40	nt
COc1ccc(NS(=O)(=O)c2cc(NC(=O)c3ccc(C)s3)ccc2N2CCOCC2)cc1	-7	6	4	9	-12	nt
CCCCCCCCCC1NC(C(=O)O)Cc2c1[nH]c1ccccc21 (stereo not drawn)	nt	-4	0	nt	nt	nt
CC(=O)Nc1ccc(OCC(=O)Nc2ccc(Cl)c(S(=O)(=O)N3CCOCC3)c2)cc1	17*	-20	-17	nt	0	-1
O=C(c1cccc(F)c1)N1CCN(C2CCCCC2)CC1	-1	4	-1	-10	-1	nt
SMILES	APJ ag	EBI2 block	CXCR6 inh	CCR6 antagonist	APJ antagonist	APJ ag conf
CC1=C(C(=O)OC2CCCCCC2)C(c2ccc(C)o2)C2=C(CCCC2=O)N1 (stereo not drawn)	1	13	6	25	10	nt
Cc1cc(C)cc(S(=O)(=O)c2cn(C)c3cc(N4CCN(C)CC4)c(F)cc3c2=O)c1	38*	-5	6	6	14	21
O=C(NN=Cc1cc([N+](=O)[O-])ccc1O)c1cccc2ccccc12	nt	9	15	49	nt	nt
Cc1c(C(=O)Nc2cccc(C(F)(F)F)c2)oc2ccc(S(=O)(=O)N3CCOCC3)cc12	21*	-26	-6	-17	-18	17
CCOC(=O)c1oc2nc3c(cc2c1N)CCCC3	117*	9	1	14	2	3
CC(=O)c1cc2c(cc1NC(=O)Cn1nc(C)c(C)c(C#N)c1=O)OCO2	-2	3	3	10	18	nt
COc1cccc2sc3ccc(NCCC4CCCN4C)cc3c(=O)c12 (stereo not drawn)	53*	-4	-21	15	-124	1
Cc1cc(C)c2sc(N(CCCN(C)C)C(=O)c3ccc(S(=O)(=O)N4CCc5ccccc5C4)cc3)nc2c1	66*	-3	-3	nt	-9	45*
Cc1cccc(NC(=O)CSCC(=O)Nc2cc(C(F)(F)F)ccc2N2CCOCC2)c1	nt	-1	7	nt	nt	nt
COc1cccc(Nc2nc(NCC3CCCO3)c3ccccc3n2)c1 (stereo not drawn)	14*	-14	-8	1	-12	10
CCOC(=O)c1sc(NC(=O)CN2C(=O)NC3(CC(C)CC(C)(C)C3)C2=O)cc1C (stereo not drawn)	38*	2	4	-15	5	4
CC1=C(c2ccc(C)cc2)[N+](=O)C(C)(C)N1[O-]	10*	-9	0	3	-126	24
CC1=C(C(=O)OCc2ccc3c(c2)OCO3)C(c2ccc(F)cc2)NC(=O)N1 (stereo not drawn)	29*	2	4	-6	7	9
COc1ccc(OCC(=O)Nc2ccc(S(=O)(=O)N3CCOCC3)cc2)cc1	-1	-7	4	2	-4	nt
O=c1[nH]c(C2CCN(S(=O)(=O)c3ccc4c(c3)OCCO4)CC2)nc2c1nnn2Cc1c(F)cccc1Cl	2	-5	0	14	-4	nt
Cc1cc(C)n(-c2nc(N(c3ccccc3)c3ccccc3)nc(-n3nc(C)cc3C)n2)n1	36*	-86	32	17	-14	14
Cc1cc2oc(=O)cc(CN3CCN(c4ccccc4)CC3)c2cc1Cl	nt	7	4	nt	nt	nt
O=C(CN1c2ccccc2Sc2ccccc21)N/N=C/c1ccc([N+](=O)[O-])cc1	3	9	4	5	-10	nt
CCOC(=O)C1=CCN(S(=O)(=O)c2ccccc2Br)C1c1cccc(Cl)c1 (stereo not drawn)	nt	28	5	nt	nt	nt

Compound activity as filed in PubChem BioAssay.
